Measured values taken from ChEMBL document CHEMBL4715734, “Discovery of the Potent and Selective M1 PAM-Agonist N-[(3R,4S)-3-Hydroxytetrahydro-2H-pyran-4-yl]-5-methyl-4-[4-(1,3-thiazol-4-yl)benzyl]pyridine-2-carboxamide (PF-06767832): Evaluation of Efficacy and Cholinergic Side Effects” (J Med Chem, 2016).
Calls of active or inactive are those of the source. No cut-off for these calls is given here.

Columns and labels:
[1] = fAUC (0 to 24 hrs) in rat at 10 mg/kg, po administered for 14 days; format: ADME, organism-based; details: in vivo, 336 h, time 14 day
How it was run: (§1)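 2-week repeat oral dosing in rats, 0.5% methylcellulose formulation; N=4/sex/dose; doses 3, 10, 30 (males)/15 (females) mg/kg; unbound exposures reported per dose and sex.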

[2] = fCmax in dog at 1 mg/kg, po measured after 4 hrs using spray-dried dispersion formulation; format: ADME, organism-based, Canis lupus familiaris; details: in vivo
How it was run: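 Dogs from the crossover cardiovascular telemetry study (N=4), dosed orally at 0.3, 1 and 3 mg/kg; unbound Cmax extrapolated from 4 h post-dose in-life plasma samples.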

[3] = biological target: T1, Muscarinic acetylcholine receptor M5 (Homo sapiens, UniProt P08912); assay: Agonist activity at human recombinant muscarinic M5 receptor stably expressed in CHO cells assessed as increase in intracellular calcium level up to 10 uM incubated for 10 mins by Fluo-8AM dye based FLIPR TETRA method; format: cell-based
T1 sequence (P08912 whole entry): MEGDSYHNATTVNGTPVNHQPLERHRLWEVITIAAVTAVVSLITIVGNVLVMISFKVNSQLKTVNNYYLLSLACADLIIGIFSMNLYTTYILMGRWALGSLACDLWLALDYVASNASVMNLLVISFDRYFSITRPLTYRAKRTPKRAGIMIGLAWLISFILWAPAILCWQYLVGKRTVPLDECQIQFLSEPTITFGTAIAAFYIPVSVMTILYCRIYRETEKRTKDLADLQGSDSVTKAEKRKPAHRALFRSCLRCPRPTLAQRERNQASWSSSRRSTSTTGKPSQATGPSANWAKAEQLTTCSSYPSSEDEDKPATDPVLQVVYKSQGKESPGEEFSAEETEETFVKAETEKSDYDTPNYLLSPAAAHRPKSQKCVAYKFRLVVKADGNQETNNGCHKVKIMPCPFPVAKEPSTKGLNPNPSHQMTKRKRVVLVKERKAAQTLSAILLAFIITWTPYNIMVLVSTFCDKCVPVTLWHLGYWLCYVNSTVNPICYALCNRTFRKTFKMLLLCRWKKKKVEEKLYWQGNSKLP

[4] = Unbound plasma concentration in scopolamine-induced Wistar rat model at 1 mg/kg, po measured after 1 hr; format: ADME, organism-based; details: in vivo
How it was run: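 Plasma sampled 1 h after oral dosing in satellite animals (N=2/dose) given the same dosing solution as the water-maze study (suspension in 0.5% methylcellulose in water); unbound concentration reported as the group average.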

[5] = biological target: T2, Muscarinic acetylcholine receptor M1 (Homo sapiens, UniProt P11229); assay: Agonist activity at muscarinic M1 receptor (unknown origin) expressed in CHO cells assessed as accumulation of inositol phosphate measured after 30 mins by HTRF assay; format: functional, cell-based
T2 sequence (P11229 whole entry): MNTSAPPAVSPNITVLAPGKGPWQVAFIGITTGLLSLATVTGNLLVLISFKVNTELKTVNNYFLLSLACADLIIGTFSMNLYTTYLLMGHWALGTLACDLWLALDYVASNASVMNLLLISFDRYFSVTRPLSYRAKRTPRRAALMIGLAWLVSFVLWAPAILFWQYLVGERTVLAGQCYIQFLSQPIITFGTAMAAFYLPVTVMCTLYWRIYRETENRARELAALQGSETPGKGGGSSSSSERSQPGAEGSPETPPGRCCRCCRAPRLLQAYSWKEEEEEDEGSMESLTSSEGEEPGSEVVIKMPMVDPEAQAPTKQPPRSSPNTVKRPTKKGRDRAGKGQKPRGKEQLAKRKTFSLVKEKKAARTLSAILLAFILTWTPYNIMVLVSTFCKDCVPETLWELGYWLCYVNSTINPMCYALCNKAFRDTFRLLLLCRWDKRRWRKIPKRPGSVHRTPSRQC

Rattus norvegicus [6] = assay: Reversal of scopolamine-induced spatial learning in Wistar rat model at 0.32 mg/kg, po administered 15 min before training followed by 30 mins later administration with scopolamine measured after 24 hrs by Morris water maze test
[7] = Unbound brain concentration in […] in Sprague-Dawley rat model at 0.32 mg/kg, sc measured after 1.67 hrs; format: ADME, organism-based; details: in vivo
How it was run: (§2)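 Randomly selected animals (N=2/dose) at the end of the rat PPI study, T = 1.67 h. Dosed subcutaneously as a suspension in 0.5% methylcellulose in water. Plasma and brain concentrations were averaged.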

[8] = biological target: T3, Muscarinic acetylcholine receptor M1 (Homo sapiens) (UniProt P11229); assay: Binding affinity to muscarinic M1 receptor (unknown origin) assessed as recruitment of beta-arrestin by measuring binding constant by Path Hunter assay; format: cell-based; details: CHO, filed as positive allosteric modulator
T3 sequence (whole entry): T2 sequence (P11229 whole entry)

[9] = Unbound plasma concentration in […] in Sprague-Dawley rat model at 0.32 mg/kg, sc measured after 1.67 hrs; format: ADME, organism-based; details: in vivo; how it was run: as §2
[10] = fCmax in rat at 15 mg/kg, po administered for 14 days; format: ADME, organism-based; details: in vivo, 336 h, time 14 day; how it was run: as §1
[11] = Unbound plasma concentration in amphetamine-induced C57BL/6J mouse model of hyperlocomotion at 3.2 mg/kg, sc measured after 1 hr; format: ADME, organism-based; details: in vivo
How it was run: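 Satellite PK animals from the mouse aLMA study, N=2/dose. Dosed subcutaneously with a solution in 5/15/80 DMSO/Solutol/water. Plasma and brain were sampled at T = 1 h.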

[12] = Unbound plasma concentration in CD-1 mouse at 1 mg/kg, sc measured after 2 hrs by LC-MS/MS analysis; format: ADME, organism-based; details: in vivo
[13] = Toxicity in male Beagle dog assessed as effect on heart rate at 3 mg/kg, po observed upto 9 hrs post last dose by telemetry; format: organism-based, Canis lupus familiaris; details: in vivo
How it was run: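 Crossover telemetry study in dogs at three oral doses (0.3, 1 and 3 mg/kg), N=4. Endpoints were blood pressure, maximum systolic left ventricular pressure, LV +dP/dt max, activity, heart rate, and RR, QT and QTc intervals, followed up to 9 h post dose.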

[14] = fCmax in dog at 3 mg/kg, po using spray-dried dispersion formulation; format: ADME, organism-based, Canis lupus familiaris; details: in vivo
[15] = Ratio of AUC in rat brain to fAUC in rat plasma; format: ADME, cell-free; details: in vivo
[16] = Toxicity in dog assessed as ataxia at 45 mg/kg, po using spray-dried dispersion formulation measured after 45 mins; format: organism-based, Canis lupus familiaris; details: in vivo, 0.75 h
How it was run: (§3)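 Dogs received single escalating oral doses as a spray-dried dispersion (10% drug loading with HPMCAS-M). The dispersion was suspended in 0.5 wt% methylcellulose/0.5 wt% HPMCAS in 20 mM tris buffer, pH 7.4. One dog per sex per dose was used, and clinical signs were recorded.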

[17] = Toxicity in dog assessed as convulsion at 45 mg/kg, po using spray-dried dispersion formulation measured after 45 mins; format: organism-based, Canis lupus familiaris; details: in vivo, 0.75 h; how it was run: as §3
[18] = Ratio of fAUC in brain to plasma of scopolamine-induced Wistar rat model at 0.1 mg/kg, po measured after 1 hr; format: ADME, organism-based; details: brain and plasma, read-out: Ratio AUC
Rattus norvegicus [19] = assay: Reversal of scopolamine-induced memory impairment in Wistar rat model at 0.32 mg/kg, po administered 15 min before training followed by 30 mins later administration with scopolamine measured after 24 hrs by Morris water maze test
[20] = Ratio of fAUC in C57BL/6 mouse brain to plasma; format: ADME, cell-free; details: brain and plasma, read-out: Ratio AUC

- fAUC [1]: 5.739 µM·h
- fCmax [2]: 169 nM
- Activity [3]: Not Active
- Cp(f) [4]: 19.6 nM
- EC50 [5]: ≥ 9.2 µM
- Drug uptake(free) [7]: 4.3 nM
- Kb [8]: 5 µM
- Cp(f) [9]: 11.9 nM
- fCmax [10]: 708 nM
- Cp(f) [11]: 255 nM
- Cp(f) [12]: 42.1 nM
- fCmax [14]: 568 nM
- Ratio AUC [15]: 0.36
- Kp uu at 1 h [18]: 0.34
- Kp uu [20]: 0.34
Structure (SMILES): Cc1cnc(C(=O)N[C@H]2CCOC[C@@H]2O)cc1Cc1ccc(-c2cscn2)cc1
- Activity (Rattus norvegicus [6]): Active
- Activity [13]: 25 bpm
- Activity [16]: Toxic
- Activity [17]: Toxic
- Activity (Rattus norvegicus [19]): Active
